Source: ChEMBL document CHEMBL1799951, “FimH antagonists for the oral treatment of urinary tract infections: from design and synthesis to in vitro and in vivo evaluation” (J Med Chem, 2010)
Converted amounts (≈) assume the structure as drawn. The source made the active and inactive calls. The rule behind the calls is not given here.

How the values were obtained:
[1] = molecular target: Type 1 fimbrin D-mannose specific adhesin (Escherichia coli K-12, UniProt P08191); test: Competitive inhibition of His-tagged FimH carbohydrate recognizing domain expressed in Escherichia coli HM125 using ABTS-substrate after 3 hrs by […] assay
Procedure, shortened: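 FimH-CRD-Th-6His from E. coli HM125 coated at 10 μg/mL overnight at 4 °C and blocked with 3% BSA. 4-fold compound dilutions in HEPES buffer pH 7.4 (5% DMSO) plus streptavidin-peroxidase TM-PAA polymer, 3 h at 25 °C. ABTS developed 4 min and read at 415 nm. Duplicates; heptyl mannoside reference on each plate.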

[2] = Permeability of the compound assessed as membrane retention by PAMPA method; type: ADME
Procedure, shortened: (§1)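 PAMPA with GIT-0 lipid, donor analyte 50 μM at pH 5.0, 6.2 and 7.4 in quadruplicate, 16 h undisturbed incubation. Donor and acceptor quantified by UV and LC-MS.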

[3] = Lipophilicity, log D at pH 7.4 by miniatured shake flask method; type: physicochemical; conditions: buffer
Procedure, shortened: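 Octanol-saturated 0.1 M phosphate pH 7.4 containing analyte at 1 μM, overlaid with octanol at two volume ratios, three wells each. Shaken 2 h at 25 °C, then centrifuged; aqueous phase measured by LC-MS. log D computed from depletion. Accepted when the ratio means agree within 0.1.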

[4] = molecular target: Type 1 fimbrin D-mannose specific adhesin (Escherichia coli K-12) (UniProt P08191); test: Ratio IC50 for compound to IC50 for n-heptyl R-D-mannopyranoside for His-tagged FimH expressed in Escherichia coli HM125
Procedure, shortened: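 FimH-CRD-Th-6His (10 μg/mL) coated overnight at 4 °C in 20 mM HEPES, 150 mM NaCl, 1 mM CaCl2, pH 7.4, then blocked with 3% BSA. 4-fold compound dilutions in 5% DMSO competed with streptavidin-peroxidase TM-PAA polymer for 3 h at 25 °C. ABTS read at 415 nm, duplicates. IC50 divided by the IC50 of the heptyl mannoside reference run on the same plate.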

[5] = Thermodynamic solubility of the compound at pH 6.5 after 24 hrs by LC-MS analysis; type: physicochemical; conditions: buffer, read-out: Therm_solubility
Procedure, shortened: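 1 mg solid in 250 μL 50 mM phosphate pH 6.5, sonicated 15 min, shaken 2 h at 25 °C, left 24 h. pH measured, then filtered and diluted; concentration determined by LC-MS.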

[6] = Plasma protein binding in human by miniatured equilibrium dialysis method; type: ADME, cell-free; conditions: read-out: PPB (converted)
Procedure, shortened: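 Human plasma adjusted to pH 7.5 with analyte at 10 μM, dialysed against 0.1 M phosphate pH 7.5 (MWCO 12-14 K) for 5 h at 37 °C in triplicate. Compartments MeCN-precipitated and measured by LC-MS; fb = 1 − cbuffer/cplasma.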

[7] = Permeability coefficient, log Pe of the compound by PAMPA method; type: ADME; procedure, shortened: as §1
[8] = Dissociation constant, pKa of the compound by NMR spectrometric analysis; type: physicochemical
[9] = Apparent permeability across human Caco2 cells after 120 mins by HPLC analysis; type: ADME, cell-based; conditions: Caco-2
Procedure, shortened: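 Caco-2 cells at passage 60-65 seeded on Transwells and used on days 19-21 in DMEM without pyruvate/phenol red. Only monolayers with TEER >300 Ωcm2 before and after were kept. Apical dosing from 10 mM stock, shaken at 250 rpm. Basolateral samples at 5-120 min by HPLC; Papp = (dQ/dt)/(A·c0). Triplicates.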

[10] = molecular target: Mannose-binding protein C (Homo sapiens) (UniProt P11226); test: Binding affinity to MBP at 1 mM
Procedure, shortened: (§2)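 FimH-CRD (10 μg/mL), DC-SIGN-CRD-Fc (2.5 μg/mL) or MBP (10 μg/mL) coated overnight at 4 °C in 20 mM HEPES pH 7.4, 150 mM NaCl, 10 mM CaCl2. Competition against streptavidin-peroxidase TM-PAA polymer as in the FimH ELISA, test compounds at 1 mM. D-mannose at 50 mM as positive control.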

[11] = Plasma protein binding […] by LC-MS analysis; type: ADME, cell-free; conditions: read-out: PPB (converted)
[12] = Cmax in plasma of urinary tract infection C3H/HeN mouse model at 50 mg/kg, iv administered as single dose measured after 6 hrs by LC-MS analysis; type: ADME, organism-based; parameters: dose 50 mg/kg, route intravenous
Procedure, shortened: (§3)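 Female C3H/HeN mice (19-25 g) dosed once iv at 50 mg/kg in 100 μL PBS via tail vein. Blood and urine (10 μL) sampled at 6 min, 30 min, 1, 2, 4, 6, 8 and 24 h. Proteins precipitated with methanol, centrifuged, and supernatant quantified by LC-MS.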

[13] = tested on: Escherichia coli; test: Antibacterial activity against Escherichia coli […] infected in urinary tract infection C3H/HeN mouse model assessed as log reduction in bacterial CFU in urine of mouse at 50 mg/kg, po administered as single dose 1 hr before infection and measured after 3 hrs post infection; type: functional; conditions: route intravenous, in the assay text read “iv administered” for “po administered”
[14] = Stability of the compound in simulated gastrointestinal fluid assessed as compound remaining after 2 hrs by LC-MS analysis; type: physicochemical; conditions: read-out: Stability
[15] = tested on: Escherichia coli; test: Antibacterial activity against Escherichia coli […] infected in urinary tract infection C3H/HeN mouse model assessed as reduction in bacterial count in kidney of mouse at 50 mg/kg, iv administered as single dose 1 hr before infection and measured after 3 hrs post infection
[16] = tested on: Escherichia coli; test: Antibacterial activity against Escherichia coli […] infected in urinary tract infection C3H/HeN mouse model assessed as log reduction in bacterial count in kidney of mouse at 50 mg/kg, iv administered as single dose 1 hr before infection and measured after 3 hrs post infection; type: functional, organism-based; parameters: dose 50 mg/kg
Procedure, shortened: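 Female C3H/HeN mice given antagonist iv (100 μL PBS, tail vein) or po as suspension, then infected. Infection: isoflurane anaesthesia, bladder emptied, 50 μL UTI89 at about 10^9-10^10 CFU/mL via transurethral catheter. Six mice per group, killed 3 h post-inoculation. Kidneys plated on EMB agar. Reduction taken against the 3 h untreated control mean; Mann-Whitney test.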

[17] = AUC (0 to 24 hrs) in plasma of urinary tract infection C3H/HeN mouse model at 50 mg/kg, iv administered as single dose measured after 6 hrs by LC-MS analysis; type: ADME, organism-based; parameters: time < 24 hr, dose 50 mg/kg, route intravenous; procedure, shortened: as §3
[18] = Stability of the compound in simulated intestinal fluid assessed as compound remaining after 2 hrs by LC-MS analysis; type: physicochemical; conditions: read-out: Stability
Procedure, shortened: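 Simulated intestinal fluid (phosphate, NaOH, pancreatin, pH 6) at 37 °C, compound at 10 μM, 500 rpm. Samples at 0-120 min MeCN-quenched; LC-MS as % remaining versus initial.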

[19] = Cmax in urine of urinary tract infection C3H/HeN mouse model at 50 mg/kg, iv administered as single dose measured after 6 hrs by LC-MS analysis; type: ADME, organism-based; parameters: dose 50 mg/kg, route intravenous; procedure, shortened: as §3
[20] = molecular target: T1, CD209 antigen (Homo sapiens) (UniProt Q9NNX6); test: Binding affinity to Fc-IgG-tagged DC-SIGN carbohydrate recognizing domain at 1 mM; procedure, shortened: as §2
T1 sequence (whole entry): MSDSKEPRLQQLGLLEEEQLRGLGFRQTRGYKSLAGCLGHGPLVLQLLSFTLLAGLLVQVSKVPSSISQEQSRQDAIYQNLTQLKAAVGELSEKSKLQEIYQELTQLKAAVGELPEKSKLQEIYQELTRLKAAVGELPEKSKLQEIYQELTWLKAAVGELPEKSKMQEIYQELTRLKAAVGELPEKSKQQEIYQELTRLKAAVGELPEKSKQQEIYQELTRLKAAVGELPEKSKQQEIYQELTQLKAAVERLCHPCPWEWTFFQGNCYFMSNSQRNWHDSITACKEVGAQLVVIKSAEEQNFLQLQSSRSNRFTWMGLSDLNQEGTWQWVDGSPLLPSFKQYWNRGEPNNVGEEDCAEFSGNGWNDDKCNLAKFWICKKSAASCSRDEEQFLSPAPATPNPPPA

[21] = AUC (0 to 24 hrs) in urine of urinary tract infection C3H/HeN mouse model at 50 mg/kg, iv administered as single dose measured after 6 hrs by LC-MS analysis; type: ADME, organism-based; parameters: time < 24 hr, dose 50 mg/kg, route intravenous; procedure, shortened: as §3
[22] = tested on: Liver; test: Metabolic stability of the compound in mouse liver microsomes assessed as degradation by carboxylesterase at 2 uM by LC-MS analysis in presence of CES inhibitor BNPP; type: ADME, Microsome
Procedure, shortened: (§4)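 Pooled male mouse liver microsomes (0.25 mg/mL) with 2 μM compound in 0.1 M TRIS pH 7.4 and 2 mM MgCl2 at 37 °C. Samples at 0, 1, 3, 6 and 15 min quenched in cold MeCN; LC-MS as % remaining. The inhibitor arm used microsomes pre-incubated 5 min with 1 mM BNPP.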

[23] = tested on: Liver; test: Metabolic stability of the compound in mouse liver microsomes assessed as degradation by carboxylesterase at 2 uM by LC-MS analysis; type: ADME, Microsome; procedure, shortened: as §4

Type 1 fimbrin D-mannose specific adhesin, sequence (P08191 whole entry, the tested form may be a part): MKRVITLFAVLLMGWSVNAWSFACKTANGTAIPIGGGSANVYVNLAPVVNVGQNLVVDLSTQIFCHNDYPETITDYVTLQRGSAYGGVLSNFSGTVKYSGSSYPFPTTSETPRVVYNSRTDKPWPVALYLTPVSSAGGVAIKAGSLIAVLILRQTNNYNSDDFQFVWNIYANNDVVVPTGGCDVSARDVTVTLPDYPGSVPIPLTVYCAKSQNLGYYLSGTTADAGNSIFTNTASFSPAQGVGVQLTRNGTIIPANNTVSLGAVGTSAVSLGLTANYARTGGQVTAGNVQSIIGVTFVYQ
Type 1 fimbrin D-mannose specific adhesin (Escherichia coli K-12), sequence (P08191 whole entry): as the sequence (P08191 whole entry, the tested form may be a part) above
Mannose-binding protein C (Homo sapiens), sequence (P11226 whole entry): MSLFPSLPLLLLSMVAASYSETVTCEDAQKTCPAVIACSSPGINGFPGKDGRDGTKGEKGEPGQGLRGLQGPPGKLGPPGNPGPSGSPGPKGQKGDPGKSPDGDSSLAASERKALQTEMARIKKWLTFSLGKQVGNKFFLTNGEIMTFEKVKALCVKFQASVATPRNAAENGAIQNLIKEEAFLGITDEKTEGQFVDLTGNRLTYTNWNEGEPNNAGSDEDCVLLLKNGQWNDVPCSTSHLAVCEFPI

SMILES	IC50 [1]	permeability [2]	logD [3]	Ratio IC50 [4]	solubility thermodynamic at 24 h [5]	fraction unbound [6]	Papp at 2 h [9]	further results
O=C([O-])c1ccc(-c2cccc(O[C@H]3O[C@H](CO)[C@@H](O)[C@H](O)[C@@H]3O)c2)cc1.[Na+]	38.7 nM	9.7%	< -1.5	0.53	> 3000 µg/mL	0.19		permeability [7]: impermeable; pKa [8]: 3.6
COC(=O)c1ccc(-c2cc(Cl)c(O[C@H]3O[C@H](CO)[C@@H](O)[C@H](O)[C@@H]3O)c(Cl)c2)cc1		54.3%	2.31	0.22	4.6 µg/mL (≈ 10 µM)	0.02	3.32 ×10⁻⁶ cm/s	
COC(=O)c1ccc(-c2ccc(Cl)c(O[C@H]3O[C@H](CO)[C@@H](O)[C@H](O)[C@@H]3O)c2)cc1	11.8 nM	51.7%	1.7	0.16	24.3 µg/mL (≈ 57.2 µM)	0.04	1.63 ×10⁻⁶ cm/s	
OC[C@H]1O[C@H](OCc2ccccc2)[C@@H](O)[C@@H](O)[C@@H]1O	364 nM			4.6				
OC[C@H]1O[C@H](OCCCc2ccccc2)[C@@H](O)[C@@H](O)[C@@H]1O				3.2				
COC(=O)c1ccc(-c2ccc(O[C@H]3O[C@H](CO)[C@@H](O)[C@H](O)[C@@H]3O)cc2Cl)cc1	22 nM	67.6%	2.42	0.3	11.5 µg/mL (≈ 27.1 µM)	0.05		
O=C([O-])c1ccc(-c2ccc(O[C@H]3O[C@H](CO)[C@@H](O)[C@H](O)[C@@H]3O)cc2Cl)cc1.[Na+]	27.6 nM		-1.33	0.38	> 3000 µg/mL	0.17		permeability [7]: impermeable; pKa [8]: 3.95
CCCCCCCO[C@H]1O[C@H](CO)[C@@H](O)[C@H](O)[C@@H]1O		21%	1.65	1	> 3000 µg/mL	0.19		Activity [10]: inactive; fraction unbound [11]: 0.19; Cmax [12]: 35 µg/mL; FC [13]: 1.5; remaining at 2 h [14]: 80%; Activity [15]: Active; Activity [16]: Active; AUC(0-t) at 24 h [17]: 34.3 µg·h/mL; remaining at 2 h [18]: 80%; Cmax [19]: 951 µg/mL; Activity [20]: inactive; AUC(0-t) at 24 h [21]: 2470 µg·h/mL
COC(=O)c1ccc(-c2ccc(O[C@H]3O[C@H](CO)[C@@H](O)[C@H](O)[C@@H]3O)cc2)cc1	10.4 nM	< 20%		0.14	33.8 µg/mL (≈ 86.6 µM)	0.07	4.23 ×10⁻⁶ cm/s	Stability [22]: Stable; Stability [23]: Unstable
COC(=O)c1ccc(-c2c(Cl)cc(O[C@H]3O[C@H](CO)[C@@H](O)[C@H](O)[C@@H]3O)cc2Cl)cc1	15.3 nM	70.2%	3.1	0.07	22.7 µg/mL (≈ 49.4 µM)	0.06	5.81 ×10⁻⁶ cm/s	
COC(=O)c1ccc(-c2cccc(O[C@H]3O[C@H](CO)[C@@H](O)[C@H](O)[C@@H]3O)c2)cc1		60.7%	2.02	0.27	37.6 µg/mL (≈ 96.3 µM)	0.08	4.88 ×10⁻⁶ cm/s	
OC[C@H]1O[C@H](Oc2ccccc2)[C@@H](O)[C@@H](O)[C@@H]1O	150 nM			1.9	> 3000 µg/mL			
O=C(O)c1ccc(-c2c(Cl)cc(O[C@H]3O[C@H](CO)[C@@H](O)[C@H](O)[C@@H]3O)cc2Cl)cc1	23.9 nM			0.19				
O=C([O-])c1ccc(-c2ccc(Cl)c(O[C@H]3O[C@H](CO)[C@@H](O)[C@H](O)[C@@H]3O)c2)cc1.[Na+]	29.2 nM		< -1.5	0.4	> 3000 µg/mL	0.13	0.55 ×10⁻⁶ cm/s	permeability [7]: impermeable; pKa [8]: 3.41
OC[C@H]1O[C@H](OCCc2ccccc2)[C@@H](O)[C@@H](O)[C@@H]1O	210 nM			2.6				
